The source made the active and inactive calls. The rule behind the calls is not given here.
Key:
Mus musculus [1] = experiment: (§1) Hepatoprotective activity against isoniazid-rifampicin induced liver injury in BALB/c mouse assessed as reduction AST level at 100 mg/kg, po bid for 3 days starting 30 mins prior isoniazid-rifampicin administration measured 24 hrs post-last dose of isoniazid-rifampicin relative to control; assay type: functional; design: scale not given: the % may be the effect or the level left
Summary of the method: (§2)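 Serum AST and ALT measured with commercial kits in blood drawn 24 h after the last of three daily oral isoniazid (50 mg/kg) + rifampicin (100 mg/kg) doses. 6 male BALB/c mice per group, mean ± SEM, one-way ANOVA with Newman–Keuls test.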

Mus musculus [2] = experiment: Hepatoprotective activity against isoniazid-rifampicin induced liver injury in BALB/c mouse assessed as reduction ALT level at 100 mg/kg, po bid for 3 days starting 30 mins prior isoniazid-rifampicin administration measured 24 hrs post-last dose of isoniazid-rifampicin relative to control; assay type: functional; design: scale not given: the % may be the effect or the level left; summary of the method: as §2
Mus musculus [3] = experiment: (§3) Hepatoprotective activity against isoniazid-rifampicin induced liver injury in BALB/c mouse assessed as reversal of GSH depletion at 100 mg/kg, po bid for 3 days starting 30 mins prior isoniazid-rifampicin administration measured 24 hrs post-last dose of isoniazid-rifampicin relative to control; assay type: functional
Summary of the method: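 Reduced glutathione assayed with DTNB. Liver homogenized 1:9 w/v in 0.9% saline, spun 3500g 20 min 4 °C. Supernatant deproteinized with 4% sulfosalicylic acid, spun again, then mixed with 0.1 M phosphate buffer and 0.01 M DTNB. Absorbance at 412 nm. 6 mice/group, mean ± SEM.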

Mus musculus [4] = experiment: as §3, with “increase in catalase activity” for “reversal of GSH”; assay type: functional
Summary of the method: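 Liver homogenized 1:9 w/v in 0.9% saline and spun 3500g, 10 min, 4 °C. Supernatant in 50 mM PBS pH 7.0 with 20 mM H2O2 substrate. H2O2 decomposition followed continuously at 240 nm (Aebi method), expressed as mmol H2O2/min/mg protein. n = 6 mice, mean ± SEM.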

Mus musculus [5] = experiment: as §1, with “in hepatic myeloperoxidase activity” for “AST level”; assay type: functional; design: scale not given: the % may be the effect or the level left
Summary of the method: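 Neutrophil recruitment estimated from hepatic myeloperoxidase activity (modified Paszcuk method), expressed as OD/mg tissue. Livers collected 24 h after the last oral isoniazid 50 mg/kg + rifampicin 100 mg/kg dose of a 3-day course. 6 male BALB/c mice/group, mean ± SEM.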

Mus musculus [6] = experiment: Hepatoprotective activity against isoniazid-rifampicin induced liver injury in BALB/c mouse assessed as reduction in hepatic lesion at 100 mg/kg, po bid for 3 days starting 30 mins prior isoniazid-rifampicin administration measured 24 hrs post-last dose of isoniazid-rifampicin relative to control; assay type: functional, organism-based; design: dose 100 mg/kg
Summary of the method: (§4)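 Liver fixed in 10% formaldehyde and paraffin-embedded. 4 μm sections stained with hematoxylin and eosin, examined by light microscopy by a veterinary pathologist blinded to groups. Tissue taken 24 h after the last of 3 daily oral isoniazid (50 mg/kg) + rifampicin (100 mg/kg) doses.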

Mus musculus [7] = experiment: as §1, with “in fatty accumulation” for “AST level”; assay type: functional, organism-based; design: dose 100 mg/kg; summary of the method: as §4
Mus musculus [8] = experiment: as §1, with “prevention of liver statosis development” for “reduction AST level”; assay type: functional, organism-based; design: dose 100 mg/kg; summary of the method: as §4
Mus musculus [9] = experiment: Hepatoprotective activity against isoniazid-rifampicin induced liver injury in BALB/c mouse assessed as reduction in IL6 level at 100 mg/kg, po bid for 3 days starting 30 mins prior isoniazid-rifampicin administration measured 24 hrs post-last dose of isoniazid-rifampicin relative to control; assay type: functional, organism-based; design: dose 100 mg/kg
Mus musculus [10] = experiment: Hepatoprotective activity against isoniazid-rifampicin induced liver injury in BALB/c mouse assessed as reduction in MCP-1 level at 100 mg/kg, po bid for 3 days starting 30 mins prior isoniazid-rifampicin administration measured 24 hrs post-last dose of isoniazid-rifampicin relative to control; assay type: functional, organism-based; design: dose 100 mg/kg
Mus musculus [11] = experiment: as §1, with “restoration of SIRT1 mRNA” for “reduction AST”; assay type: functional, organism-based; design: dose 100 mg/kg
Summary of the method: (§5)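 Livers taken 24 h after the last of three daily oral isoniazid 50 mg/kg + rifampicin 100 mg/kg doses (in 1% DMSO/saline). Hepatic mRNA measured by qPCR with mouse GAPDH probe as endogenous control, reactions in duplicate, relative expression by the 2ΔΔC method. n = 6 male BALB/c mice/group, mean ± SEM.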

Mus musculus [12] = experiment: (§6) Hepatoprotective activity against isoniazid-rifampicin induced liver injury in BALB/c mouse assessed as change in SIRT2 mRNA level at 100 mg/kg, po bid for 3 days starting 30 mins prior isoniazid-rifampicin administration measured 24 hrs post-last dose of isoniazid-rifampicin relative to control; assay type: functional, organism-based; design: dose 100 mg/kg; summary of the method: as §5
Mus musculus [13] = experiment: Hepatoprotective activity against isoniazid-rifampicin induced liver injury in BALB/c mouse assessed as change in SIRT3 mRNA level at 100 mg/kg, po bid for 3 days starting 30 mins prior isoniazid-rifampicin administration measured 24 hrs post-last dose of isoniazid-rifampicin relative to control; assay type: functional, organism-based; design: dose 100 mg/kg; summary of the method: as §5
Mus musculus [14] = experiment: Hepatoprotective activity against isoniazid-rifampicin induced liver injury in BALB/c mouse assessed as change in SIRT4 mRNA level at 100 mg/kg, po bid for 3 days starting 30 mins prior isoniazid-rifampicin administration measured 24 hrs post-last dose of isoniazid-rifampicin relative to control; assay type: functional, organism-based; design: dose 100 mg/kg; summary of the method: as §5
Mus musculus [15] = experiment: Hepatoprotective activity against isoniazid-rifampicin induced liver injury in BALB/c mouse assessed as change in SIRT5 mRNA level at 100 mg/kg, po bid for 3 days starting 30 mins prior isoniazid-rifampicin administration measured 24 hrs post-last dose of isoniazid-rifampicin relative to control; assay type: functional, organism-based; design: dose 100 mg/kg; summary of the method: as §5
Mus musculus [16] = experiment: Hepatoprotective activity against isoniazid-rifampicin induced liver injury in BALB/c mouse assessed as change in SIRT6 mRNA level at 100 mg/kg, po bid for 3 days starting 30 mins prior isoniazid-rifampicin administration measured 24 hrs post-last dose of isoniazid-rifampicin relative to control; assay type: functional, organism-based; design: dose 100 mg/kg; summary of the method: as §5
Mus musculus [17] = experiment: Hepatoprotective activity against isoniazid-rifampicin induced liver injury in BALB/c mouse assessed as change in SIRT7 mRNA level at 100 mg/kg, po bid for 3 days starting 30 mins prior isoniazid-rifampicin administration measured 24 hrs post-last dose of isoniazid-rifampicin relative to control; assay type: functional, organism-based; design: dose 100 mg/kg; summary of the method: as §5
Mus musculus [18] = experiment: as §1, with “in PPAR-gamma mRNA” for “AST”; assay type: functional, organism-based; design: dose 100 mg/kg; summary of the method: as §5
Mus musculus [19] = experiment: as §1, with “in PGC-1alpha mRNA” for “AST”; assay type: functional, organism-based; design: dose 100 mg/kg; summary of the method: as §5
Mus musculus [20] = experiment: as §6, with “effect on nicotinamide phosphoribosyltransferase” for “change in SIRT2”; assay type: functional, organism-based; design: dose 100 mg/kg; summary of the method: as §5
Mus musculus [21] = experiment: Hepatoprotective activity against isoniazid-rifampicin induced liver injury in BALB/c mouse assessed as effect on NAD+ concentration at 100 mg/kg, po bid for 3 days starting 30 mins prior isoniazid-rifampicin administration measured 24 hrs post-last dose of isoniazid-rifampicin relative to control; assay type: functional, organism-based; design: dose 100 mg/kg
Summary of the method: (§7)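 Liver NAD+ and NADH quantified with a commercial colorimetric kit per manufacturer's instructions, reduced product read at 565 nm. Tissue collected 24 h after the final oral isoniazid (50 mg/kg) + rifampicin (100 mg/kg) dose of a 3-day course. 6 male BALB/c mice per group.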

Mus musculus [22] = experiment: Hepatoprotective activity against isoniazid-rifampicin induced liver injury in BALB/c mouse assessed as effect on NADH concentration at 100 mg/kg, po bid for 3 days starting 30 mins prior isoniazid-rifampicin administration measured 24 hrs post-last dose of isoniazid-rifampicin relative to control; assay type: functional, organism-based; design: dose 100 mg/kg; summary of the method: as §7
Mus musculus [23] = experiment: Hepatoprotective activity against isoniazid-rifampicin induced liver injury in BALB/c mouse assessed as reduction in TNFalpha level at 100 mg/kg, po bid for 3 days starting 30 mins prior isoniazid-rifampicin administration measured 24 hrs post-last dose of isoniazid-rifampicin relative to control; assay type: functional, organism-based; design: dose 100 mg/kg
Summary of the method: (§8)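 Cytokines measured in homogenized liver tissue by flow cytometry (488 nm laser, high-throughput sampler). Tissue from male BALB/c mice 24 h after final oral isoniazid 50 mg/kg + rifampicin 100 mg/kg. n = 6/group, mean ± SEM, one-way ANOVA/Newman–Keuls.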

Mus musculus [24] = experiment: Hepatoprotective activity against isoniazid-rifampicin induced liver injury in BALB/c mouse assessed as reduction in IL-12p70 level at 100 mg/kg, po bid for 3 days starting 30 mins prior isoniazid-rifampicin administration measured 24 hrs post-last dose of isoniazid-rifampicin relative to control; assay type: functional, organism-based; design: dose 100 mg/kg; summary of the method: as §8
Mus musculus [25] = experiment: Hepatoprotective activity against isoniazid-rifampicin induced liver injury in BALB/c mouse assessed as reduction in IL-10 level at 100 mg/kg, po bid for 3 days starting 30 mins prior isoniazid-rifampicin administration measured 24 hrs post-last dose of isoniazid-rifampicin relative to control; assay type: functional, organism-based; design: dose 100 mg/kg; summary of the method: as §8

In the case of Oc1ccc(/C=C/c2cc(O)cc(O)c2)cc1 [RESVERATROL], the Activity (Mus musculus [1]) is reported as 36%, the Activity (Mus musculus [2]) is reported as 58% and the Activity (Mus musculus [3]) is reported as 89%. For the same compound, the Activity (Mus musculus [4]) was 34%, the Activity (Mus musculus [5]) was 19% and the Activity (Mus musculus [6]) was “Active”. The Activity (Mus musculus [7]) was “Active”, the Activity (Mus musculus [8]) was “Active” and the Activity (Mus musculus [9]) was “inactive”. The Activity (Mus musculus [10]) was “inactive”, the Activity (Mus musculus [11]) was “Active” and the Activity (Mus musculus [12]) was “inactive”. The Activity (Mus musculus [13]) was “inactive”, the Activity (Mus musculus [14]) was “inactive” and the Activity (Mus musculus [15]) was “inactive”. The Activity (Mus musculus [16]) was “inactive”, the Activity (Mus musculus [17]) was “inactive” and the Activity (Mus musculus [18]) was “Active”. For the same compound, the Activity (Mus musculus [19]) was “Active”, the Activity (Mus musculus [20]) was “inactive” and the Activity (Mus musculus [21]) was “inactive”. For the same compound, the Activity (Mus musculus [22]) was “inactive”, the Activity (Mus musculus [23]) was “Active” and the Activity (Mus musculus [24]) was “Active”. For the same compound, the Activity (Mus musculus [25]) was “Active”.
